Test results published in ChEMBL document CHEMBL3046951, “Volatile constituents from the leaves of Callicarpa japonica Thunb. and their antibacterial activities” (2004).

Assays:
Assay type in all cases: functional
Vibrio parahaemolyticus [1] = experiment: Antimicrobial activity against Vibrio parahaemolyticus ATCC 33844 assessed as growth inhibition rate at 0.24 mg/l after 72 hr by spectrophotometry; settings: ATCC 33844, 72 h, read-out: GI
Bacillus cereus [2] = experiment: Antimicrobial activity against Bacillus cereus ATCC 11778 assessed as growth inhibition rate at 12 mg/l after 72 hr by spectrophotometry; settings: ATCC 11778, 72 h, read-out: GI
Outline: (§1)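 Pure volatile compounds (purity >95%; one at 90%) were tested against B. cereus ATCC 11778. The strain was grown at 30 °C in nutrient broth for 24 h, then subcultured for 18 h. Optical density was read in a Bioscreen C every 24 h for 72 h, with 10% Tween 80 as the control.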

Listeria monocytogenes [3] = experiment: Antimicrobial activity against Listeria monocytogenes ATCC 19111 assessed as growth inhibition rate at 12 mg/l after 72 hr by spectrophotometry; settings: ATCC 19111, 72 h, read-out: GI
Outline: (§2)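 L. monocytogenes was grown at 30 °C in tryptic soy broth, subcultured for 18 h, and exposed to pure volatile compounds (>95% purity). Growth was followed by Bioscreen C optical density every 24 h for 72 h against a 10% Tween 80 control.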

Staphylococcus aureus [4] = experiment: Antimicrobial activity against Staphylococcus aureus ATCC 25923 assessed as growth inhibition rate at 1.2 mg/l after 72 hr by spectrophotometry; settings: ATCC 25923, 72 h, read-out: GI
Outline: (§3)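 Authentic volatiles (>95% purity; 2,4-heptadienal 90%) tested against 18 h subcultures. Growth media: E. coli O157:H7 and S. aureus in tryptic soy broth at 37 °C; L. monocytogenes in tryptic soy broth at 30 °C; V. parahaemolyticus in tryptic soy broth + 3% NaCl at 37 °C; S. typhimurium in nutrient broth at 30 °C. Bioscreen C OD every 24 h for 72 h versus 10% Tween 80 control.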

Vibrio parahaemolyticus [5] = experiment: Antimicrobial activity against Vibrio parahaemolyticus ATCC 33844 assessed as growth inhibition rate at 12 mg/l after 72 hr by spectrophotometry; settings: ATCC 33844, 72 h, read-out: GI
Staphylococcus aureus [6] = experiment: Antimicrobial activity against Staphylococcus aureus ATCC 25923 assessed as growth inhibition rate at 24 mg/l after 72 hr by spectrophotometry; settings: ATCC 25923, 72 h, read-out: GI
Vibrio parahaemolyticus [7] = experiment: Antimicrobial activity against Vibrio parahaemolyticus ATCC 33844 assessed as growth inhibition rate at 2.4 mg/l after 72 hr by spectrophotometry; settings: ATCC 33844, 72 h, read-out: GI
Vibrio parahaemolyticus [8] = experiment: Antimicrobial activity against Vibrio parahaemolyticus ATCC 33844 assessed as growth inhibition rate at 1.2 mg/l after 72 hr by spectrophotometry; settings: ATCC 33844, 72 h, read-out: GI; outline: as §3
Staphylococcus aureus [9] = experiment: Antimicrobial activity against Staphylococcus aureus ATCC 25923 assessed as growth inhibition rate at 0.03 mg/l after 72 hr by spectrophotometry; settings: ATCC 25923, 72 h, read-out: GI
Staphylococcus aureus [10] = experiment: Antimicrobial activity against Staphylococcus aureus ATCC 25923 assessed as growth inhibition rate at 2.4 mg/l after 72 hr by spectrophotometry; settings: ATCC 25923, 72 h, read-out: GI
Bacillus cereus [11] = experiment: Antimicrobial activity against Bacillus cereus ATCC 11778 assessed as growth inhibition rate at 1.2 mg/l after 72 hr by spectrophotometry; settings: ATCC 11778, 72 h, read-out: GI
Outline: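 Pure volatile compounds (>95% purity; 2,4-heptadienal 90%) identified in the leaf extract were tested against B. cereus ATCC 11778 in nutrient broth at 30 °C. The inoculum was grown 24 h, then subcultured (0.1 mL into 9.9 mL) for 18 h. Optical density was read in a Bioscreen C every 24 h for 72 h against a 10% Tween 80 control.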

Escherichia coli [12] = experiment: Antimicrobial activity against Escherichia coli O157:H7 ATCC 43894 assessed as growth inhibition rate at 2.4 mg/l after 72 hr by spectrophotometry; settings: O157:H7 ATCC 43894, 72 h, read-out: GI
Bacillus cereus [13] = experiment: Antimicrobial activity against Bacillus cereus ATCC 11778 assessed as growth inhibition rate at 2.4 mg/l after 72 hr by spectrophotometry; settings: ATCC 11778, 72 h, read-out: GI; outline: as §1
Staphylococcus aureus [14] = experiment: Antimicrobial activity against Staphylococcus aureus ATCC 25923 assessed as growth inhibition rate at 0.24 mg/l after 72 hr by spectrophotometry; settings: ATCC 25923, 72 h, read-out: GI
Listeria monocytogenes [15] = experiment: Antimicrobial activity against Listeria monocytogenes ATCC 19111 assessed as growth inhibition rate at 1.2 mg/l after 72 hr by spectrophotometry; settings: ATCC 19111, 72 h, read-out: GI; outline: as §3
Bacillus cereus [16] = experiment: Antimicrobial activity against Bacillus cereus ATCC 11778 assessed as growth inhibition rate at 0.03 mg/l after 72 hr by spectrophotometry; settings: ATCC 11778, 72 h, read-out: GI; outline: as §1
Salmonella typhimurium [17] = experiment: Antimicrobial activity against Salmonella enterica subsp. enterica serovar Typhimurium ATCC 14028 assessed as growth inhibition rate at 2.4 mg/l after 72 hr by spectrophotometry; settings: ATCC 14028, 72 h, read-out: GI
Outline: (§4)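 Salmonella Typhimurium ATCC 14028 grown in nutrient broth at 30 °C, precultured 24 h, then subcultured 1:100 for 18 h before testing. Single volatile compounds (>95% pure) were added. OD was read every 24 h over 72 h in a Bioscreen C, with 10% Tween 80 as the comparison control.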

Vibrio parahaemolyticus [18] = experiment: Antimicrobial activity against Vibrio parahaemolyticus ATCC 33844 assessed as growth inhibition rate at 0.03 mg/l after 72 hr by spectrophotometry; settings: ATCC 33844, 72 h, read-out: GI
Salmonella typhimurium [19] = experiment: Antimicrobial activity against Salmonella enterica subsp. enterica serovar Typhimurium ATCC 14028 assessed as growth inhibition rate at 12 mg/l after 72 hr by spectrophotometry; settings: ATCC 14028, 72 h, read-out: GI; outline: as §4
Listeria monocytogenes [20] = experiment: Antimicrobial activity against Listeria monocytogenes ATCC 19111 assessed as growth inhibition rate at 24 mg/l after 72 hr by spectrophotometry; settings: ATCC 19111, 72 h, read-out: GI; outline: as §2
Salmonella typhimurium [21] = experiment: Antimicrobial activity against Salmonella enterica subsp. enterica serovar Typhimurium ATCC 14028 assessed as growth inhibition rate at 1.2 mg/l after 72 hr by spectrophotometry; settings: ATCC 14028, 72 h, read-out: GI; outline: as §3
Staphylococcus aureus [22] = experiment: Antimicrobial activity against Staphylococcus aureus ATCC 25923 assessed as growth inhibition rate at 12 mg/l after 72 hr by spectrophotometry; settings: ATCC 25923, 72 h, read-out: GI
Escherichia coli [23] = experiment: Antimicrobial activity against Escherichia coli O157:H7 ATCC 43894 assessed as growth inhibition rate at 1.2 mg/l after 72 hr by spectrophotometry; settings: O157:H7 ATCC 43894, 72 h, read-out: GI
Bacillus cereus [24] = experiment: Antimicrobial activity against Bacillus cereus ATCC 11778 assessed as growth inhibition rate at 24 mg/l after 72 hr by spectrophotometry; settings: ATCC 11778, 72 h, read-out: GI; outline: as §1
Listeria monocytogenes [25] = experiment: Antimicrobial activity against Listeria monocytogenes ATCC 19111 assessed as growth inhibition rate at 0.03 mg/l after 72 hr by spectrophotometry; settings: ATCC 19111, 72 h, read-out: GI; outline: as §2
Escherichia coli [26] = experiment: Antimicrobial activity against Escherichia coli O157:H7 ATCC 43894 assessed as growth inhibition rate at 0.24 mg/l after 72 hr by spectrophotometry; settings: O157:H7 ATCC 43894, 72 h, read-out: GI
Escherichia coli [27] = experiment: Antimicrobial activity against Escherichia coli O157:H7 ATCC 43894 assessed as growth inhibition rate at 24 mg/l after 72 hr by spectrophotometry; settings: O157:H7 ATCC 43894, 72 h, read-out: GI
Escherichia coli [28] = experiment: Antimicrobial activity against Escherichia coli O157:H7 ATCC 43894 assessed as growth inhibition rate at 0.03 mg/l after 72 hr by spectrophotometry; settings: O157:H7 ATCC 43894, 72 h, read-out: GI
Listeria monocytogenes [29] = experiment: Antimicrobial activity against Listeria monocytogenes ATCC 19111 assessed as growth inhibition rate at 2.4 mg/l after 72 hr by spectrophotometry; settings: ATCC 19111, 72 h, read-out: GI; outline: as §2
Vibrio parahaemolyticus [30] = experiment: Antimicrobial activity against Vibrio parahaemolyticus ATCC 33844 assessed as growth inhibition rate at 24 mg/l after 72 hr by spectrophotometry; settings: ATCC 33844, 72 h, read-out: GI
Salmonella typhimurium [31] = experiment: Antimicrobial activity against Salmonella enterica subsp. enterica serovar Typhimurium ATCC 14028 assessed as growth inhibition rate at 0.03 mg/l after 72 hr by spectrophotometry; settings: ATCC 14028, 72 h, read-out: GI; outline: as §4
Listeria monocytogenes [32] = experiment: Antimicrobial activity against Listeria monocytogenes ATCC 19111 assessed as growth inhibition rate at 0.24 mg/l after 72 hr by spectrophotometry; settings: ATCC 19111, 72 h, read-out: GI; outline: as §2
Escherichia coli [33] = experiment: Antimicrobial activity against Escherichia coli O157:H7 ATCC 43894 assessed as growth inhibition rate at 12 mg/l after 72 hr by spectrophotometry; settings: O157:H7 ATCC 43894, 72 h, read-out: GI
Salmonella typhimurium [34] = experiment: Antimicrobial activity against Salmonella enterica subsp. enterica serovar Typhimurium ATCC 14028 assessed as growth inhibition rate at 24 mg/l after 72 hr by spectrophotometry; settings: ATCC 14028, 72 h, read-out: GI; outline: as §4
Bacillus cereus [35] = experiment: Antimicrobial activity against Bacillus cereus ATCC 11778 assessed as growth inhibition rate at 0.24 mg/l after 72 hr by spectrophotometry; settings: ATCC 11778, 72 h, read-out: GI; outline: as §1
Salmonella typhimurium [36] = experiment: Antimicrobial activity against Salmonella enterica subsp. enterica serovar Typhimurium ATCC 14028 assessed as growth inhibition rate at 0.24 mg/l after 72 hr by spectrophotometry; settings: ATCC 14028, 72 h, read-out: GI; outline: as §4

Compound: C[C@@H]1CC[C@@H]2[C@@H]1[C@H]1[C@@H](CC[C@]2(C)O)C1(C)C [(-)-EPIGLOBULOL]
- inhibition of growth at 0.24 µg/mL (Vibrio parahaemolyticus [1]): 11.4%
- inhibition of growth at 12 µg/mL (Bacillus cereus [2]): 63.6%
- inhibition of growth at 12 µg/mL (Listeria monocytogenes [3]): 92%
- inhibition of growth at 1.2 µg/mL (Staphylococcus aureus [4]): 5.8%
- inhibition of growth at 12 µg/mL (Vibrio parahaemolyticus [5]): 61.2%
- inhibition of growth at 24 µg/mL (Staphylococcus aureus [6]): 99.6%
- inhibition of growth at 2.4 µg/mL (Vibrio parahaemolyticus [7]): 11.7%
- inhibition of growth at 1.2 µg/mL (Vibrio parahaemolyticus [8]): 11.1%
- inhibition of growth at 0.03 µg/mL (Staphylococcus aureus [9]): 1.7%
- inhibition of growth at 2.4 µg/mL (Staphylococcus aureus [10]): 5.9%
- inhibition of growth at 1.2 µg/mL (Bacillus cereus [11]): 13.9%
- inhibition of growth at 2.4 µg/mL (Escherichia coli [12]): 2.1%
- inhibition of growth at 2.4 µg/mL (Bacillus cereus [13]): 18.6%
- inhibition of growth at 0.24 µg/mL (Staphylococcus aureus [14]): 2.6%
- inhibition of growth at 1.2 µg/mL (Listeria monocytogenes [15]): 8.2%
- inhibition of growth at 0.03 µg/mL (Bacillus cereus [16]): 0.6%
- inhibition of growth at 2.4 µg/mL (Salmonella typhimurium [17]): 4.9%
- inhibition of growth at 0.03 µg/mL (Vibrio parahaemolyticus [18]): 3.1%
- inhibition of growth at 12 µg/mL (Salmonella typhimurium [19]): 39.1%
- inhibition of growth at 24 µg/mL (Listeria monocytogenes [20]): 94.3%
- inhibition of growth at 1.2 µg/mL (Salmonella typhimurium [21]): 4.4%
- inhibition of growth at 12 µg/mL (Staphylococcus aureus [22]): 99.4%
- inhibition of growth at 1.2 µg/mL (Escherichia coli [23]): 0.9%
- inhibition of growth at 24 µg/mL (Bacillus cereus [24]): 95.7%
- inhibition of growth at 0.03 µg/mL (Listeria monocytogenes [25]): 5.8%
- inhibition of growth at 0.24 µg/mL (Escherichia coli [26]): 0.7%
- inhibition of growth at 24 µg/mL (Escherichia coli [27]): 26.3%
- inhibition of growth at 0.03 µg/mL (Escherichia coli [28]): 0.3%
- inhibition of growth at 2.4 µg/mL (Listeria monocytogenes [29]): 10.1%
- inhibition of growth at 24 µg/mL (Vibrio parahaemolyticus [30]): 65.8%
- inhibition of growth at 0.03 µg/mL (Salmonella typhimurium [31]): 2.2%
- inhibition of growth at 0.24 µg/mL (Listeria monocytogenes [32]): 6.1%
- inhibition of growth at 12 µg/mL (Escherichia coli [33]): 22.6%
- inhibition of growth at 24 µg/mL (Salmonella typhimurium [34]): 58.1%
- inhibition of growth at 0.24 µg/mL (Bacillus cereus [35]): 8.2%
- inhibition of growth at 0.24 µg/mL (Salmonella typhimurium [36]): 3.9%
